{"source": "paper PMC2225614", "about": "(The Journal of General Physiology, 2001)", "key": {"[1]": {"molecular_target": "T1, α-subunit of the bovine retinal rod CNG channel (RETα) (Bos taurus, UniProt Q00194)", "T1 sequence (Q00194 1-690)": "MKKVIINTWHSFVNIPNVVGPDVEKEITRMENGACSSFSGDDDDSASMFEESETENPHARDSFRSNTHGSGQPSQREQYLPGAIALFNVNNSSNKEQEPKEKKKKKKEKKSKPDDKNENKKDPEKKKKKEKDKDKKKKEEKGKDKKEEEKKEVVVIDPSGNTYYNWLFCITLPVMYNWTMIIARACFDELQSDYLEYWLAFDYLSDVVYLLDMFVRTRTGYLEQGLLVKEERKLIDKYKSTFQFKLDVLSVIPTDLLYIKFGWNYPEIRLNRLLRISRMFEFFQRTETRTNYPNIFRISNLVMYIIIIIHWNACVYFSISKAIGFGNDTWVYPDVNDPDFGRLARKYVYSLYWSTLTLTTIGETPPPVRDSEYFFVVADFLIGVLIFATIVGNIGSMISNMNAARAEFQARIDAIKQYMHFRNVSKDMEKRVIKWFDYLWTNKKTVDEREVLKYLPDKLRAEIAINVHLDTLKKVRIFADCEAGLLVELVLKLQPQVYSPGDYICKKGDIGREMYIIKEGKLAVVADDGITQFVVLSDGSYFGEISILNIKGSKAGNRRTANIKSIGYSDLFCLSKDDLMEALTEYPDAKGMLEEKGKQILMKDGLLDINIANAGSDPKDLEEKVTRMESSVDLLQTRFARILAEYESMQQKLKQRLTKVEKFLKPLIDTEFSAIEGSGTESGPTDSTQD", "assay_type": "biochemical", "settings": "for opening allosteric constant (L): L = Po/(1 − Po)"}, "[2]": {"test_system": "CHM34 (converse substitution in OLFα background)", "test": "Genistein inhibition of closed chimeric channel CHM34", "assay_type": "biochemical, bovine/rat", "settings": "closed channels"}, "[3]": {"test_system": "CHM18 (OLFα with a RETα cyclic nucleotide–binding domain)", "test": "Genistein inhibition of closed chimeric channel CHM18", "assay_type": "biochemical, bovine/rat", "settings": "closed channels", "how_it_was_run": "(§1)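 Chimeric RETα/OLFα channels were expressed in Xenopus oocytes (50 nl of 50 ng/μl RNA, 2–7 d), and the vitelline membrane was removed. Inside-out patches were bathed in symmetrical 115 mM NaCl, 5 mM EGTA, 1 mM EDTA, 5 mM HEPES, pH 7.5, held at −75 mV. Test compound was preapplied 1 min to closed channels, then saturating 2 mM cGMP; residual current normalized to Imax.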"}, "[4]": {"test_system": "CHM 15 (switched NH2-terminal domain through part of S1)", "test": "Genistein inhibition of closed chimeric channel CHM 15", "assay_type": "biochemical, bovine/rat", "settings": "closed channels; behaved like parent channel", "how_it_was_run": "as §1"}, "[5]": {"test_system": "CHM16 (switched NH2-terminal domain through part of S1)", "test": "Genistein inhibition of closed chimeric channel CHM16", "assay_type": "biochemical, bovine/rat", "settings": "closed channels; behaved like parent channel", "how_it_was_run": "as §1"}, "[6]": {"test_system": "CHM11 (RETα with OLFα pore module: S5, P region, S6, initial C-linker)", "test": "Genistein inhibition of chimeric channel CHM11", "assay_type": "biochemical, bovine/rat"}, "[7]": {"test_system": "CHM20 (S5 domain exchanged between RETα and OLFα)", "test": "Genistein inhibition of closed chimeric channel CHM20", "assay_type": "biochemical, bovine/rat", "settings": "closed channels", "how_it_was_run": "as §1"}, "[8]": {"test_system": "CHM22 (S5 domain exchanged between RETα and OLFα)", "test": "Genistein inhibition of closed chimeric channel CHM22", "assay_type": "biochemical, bovine/rat", "settings": "closed channels", "how_it_was_run": "as §1"}, "[9]": {"molecular_target": "T2, CHM23 (OLFα with RETα part of pore, S6 and part of C-linker) (Rattus norvegicus, UniProt Q00195, C329S/E325K/E350S/F357A/H396Q/I327V/I356V/K348R/K390R/L353F/Q399H/T383A/V373I/V394I)", "T2 sequence (Q00195 1-664 E325K/I327V/C329S/K348R/E350S/L353F/I356V/F357A/V373I/T383A/K390R/V394I/H396Q/Q399H)": "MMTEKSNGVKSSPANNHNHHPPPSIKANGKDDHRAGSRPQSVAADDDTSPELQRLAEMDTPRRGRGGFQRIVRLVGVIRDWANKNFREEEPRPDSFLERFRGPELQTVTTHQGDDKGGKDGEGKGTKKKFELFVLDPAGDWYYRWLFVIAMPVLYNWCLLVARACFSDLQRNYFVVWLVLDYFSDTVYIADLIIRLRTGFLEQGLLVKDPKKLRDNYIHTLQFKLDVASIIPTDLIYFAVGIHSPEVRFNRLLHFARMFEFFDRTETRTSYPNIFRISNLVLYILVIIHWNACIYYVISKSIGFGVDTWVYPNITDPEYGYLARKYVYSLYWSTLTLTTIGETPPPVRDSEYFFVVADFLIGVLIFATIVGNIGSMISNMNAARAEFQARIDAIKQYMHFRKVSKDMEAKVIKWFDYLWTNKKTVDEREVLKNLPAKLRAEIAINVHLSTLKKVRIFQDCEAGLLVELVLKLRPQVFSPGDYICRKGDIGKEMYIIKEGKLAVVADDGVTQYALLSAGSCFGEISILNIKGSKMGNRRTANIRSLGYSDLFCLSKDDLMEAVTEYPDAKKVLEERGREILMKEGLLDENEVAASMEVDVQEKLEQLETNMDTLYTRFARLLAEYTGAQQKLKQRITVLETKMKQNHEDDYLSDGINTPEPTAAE", "test": "Genistein inhibition of closed chimeric channel CHM23", "assay_type": "biochemical, bovine/rat", "how_it_was_run": "as §1"}, "[10]": {"test_system": "α-subunit of the rat olfactory CNG channel (OLFα)", "settings": "ref Molokanova et al. 2000; cited from earlier work"}, "[11]": {"settings": "after genistein application, saturating cGMP"}}, "note": "Read-outs that look alike come from different tables or passages of the source."}
{"smiles": "O=c1c(-c2ccc(O)cc2)coc2cc(O)cc(O)c12", "note": "[genistein]", "values": [{"measurement": "effect on single-channel current", "setting": "[1]; 100 μM genistein, saturating cGMP", "result": "unaffected"}, {"measurement": "decrease in the average Po", "setting": "[1]; 100 μM genistein, saturating cGMP, six patches", "result": "39 ± 6", "unit": "%"}, {"measurement": "Po during periods of high activity (bursty pattern)", "setting": "[1]; [11]", "result": "0.4–0.9"}, {"measurement": "duration of high-Po periods", "setting": "[1]; [11]", "result": "15 to 30", "unit": "s"}, {"measurement": "duration of silent periods (Po = 0)", "setting": "[1]; [11]", "result": "10 to 80", "unit": "s"}, {"measurement": "single-channel current (i)", "setting": "[1]; after preexposure to 100 μM genistein, Fig. 6 A", "result": 1.97, "unit": "pA"}, {"measurement": "single-channel current (i)", "setting": "[1]; after preexposure to 100 μM genistein, Fig. 6 B", "result": 1.96, "unit": "pA"}, {"measurement": "Po, intermediate gating mode", "setting": "[1]; after preexposure to 100 μM genistein, all four patches with this mode", "result": "0.39 ± 0.08"}, {"measurement": "decrease of L compared with control", "setting": "[1]; in the presence of genistein", "result": "30–1,000 fold"}, {"measurement": "single-channel current (i)", "setting": "[1]; in the presence of genistein, 2 mM cGMP, −80 mV, Fig. 5 B", "result": 1.97, "unit": "pA"}, {"measurement": "open probability (Po)", "setting": "[1]; in the presence of genistein, 2 mM cGMP, −80 mV, Gaussian fit, Fig. 5 B", "result": 0.529}, {"measurement": "free energy of channel opening (ΔGopening)", "setting": "[1]; one genistein molecule", "result": 0.24, "unit": "kcal/mol"}, {"measurement": "opening allosteric constant (L)", "setting": "[1]; one genistein molecule bound", "result": 0.61}, {"measurement": "opening allosteric constant (L)", "setting": "[1]; two genistein molecules bound", "result": 0.02}, {"measurement": "genistein inhibition", "setting": "[2]", "result": "neither substitution introduced genistein inhibition"}, {"measurement": "genistein inhibition", "setting": "[3]", "result": "no inhibition"}, {"measurement": "effect of domain switch on genistein inhibition", "setting": "[4]", "result": "had no effect"}, {"measurement": "effect of domain switch on genistein inhibition", "setting": "[5]", "result": "had no effect"}, {"measurement": "maximal inhibition", "setting": "[6]; closed state, 500 μM genistein", "result": "~15", "unit": "%"}, {"measurement": "genistein sensitivity", "setting": "[6]; open state, up to 500 μM genistein", "result": "completely insensitive"}, {"measurement": "effect of domain exchange on genistein inhibition", "setting": "[7]", "result": "did not alter genistein inhibition"}, {"measurement": "effect of domain exchange on genistein inhibition", "setting": "[8]", "result": "did not alter genistein inhibition"}, {"measurement": "inhibition of closed channels", "setting": "[9]", "result": 99, "unit": "%"}, {"measurement": "genistein inhibition", "setting": "[10]", "result": "do not exhibit genistein inhibition"}]}
